In ChEMBL document CHEMBL3414488, “When structure-affinity relationships meet structure-kinetics relationships: 3-((Inden-1-yl)amino)-1-isopropyl-cyclopentane-1-carboxamides as CCR2 antagonists” (Eur J Med Chem, 2015):
One block for each compound: values may come before it. Active and inactive are the calls of the source. The calls are words filed in the database; no cut-off is given here.

How the values were obtained:
[1] = target: T1, C-C chemokine receptor type 2 (Homo sapiens, UniProt P41597); experiment: Displacement of 0.1 nM [125I]CCL2 from human CCR2 expressing human U2OS cell membrane by scintillation spectrometry; assay type: cell membranes
How it was run: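 U2OS–CCR2 membranes (15 μg) incubated 150 min at 37 °C with 0.1 nM 125I-CCL2 with or without competitor. Ki derived from IC50 by Cheng–Prusoff. Mean ± S.E.M. of at least 3 experiments in duplicate.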
Target sequence in this assay (P41597 whole entry): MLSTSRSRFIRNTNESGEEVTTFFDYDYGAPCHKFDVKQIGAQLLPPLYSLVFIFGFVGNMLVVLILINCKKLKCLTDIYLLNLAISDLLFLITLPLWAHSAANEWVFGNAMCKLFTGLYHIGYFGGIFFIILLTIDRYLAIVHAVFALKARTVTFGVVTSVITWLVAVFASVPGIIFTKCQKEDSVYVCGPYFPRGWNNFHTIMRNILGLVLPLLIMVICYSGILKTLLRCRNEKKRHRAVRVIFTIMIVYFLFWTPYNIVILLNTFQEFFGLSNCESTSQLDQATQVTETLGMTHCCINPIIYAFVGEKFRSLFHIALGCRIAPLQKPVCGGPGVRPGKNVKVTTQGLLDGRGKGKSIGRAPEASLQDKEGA

[2] = target: T1, C-C chemokine receptor type 2; experiment: Displacement of [3H]INCB3344 from human CCR2 receptor expressed in human U2OS cell membrane assessed as kinetic rate index at Ki by dual-point competition association assay relative to control; assay type: cell membranes
How it was run: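 U2OS–CCR2 membranes (10 μg) incubated with 1.8 nM [3H]INCB3344 at 25 °C for 50 min (t1) or 240 min (t2). Unlabeled ligand was present at 1-fold its Ki from 125I-CCL2 displacement. KRI = specific binding at t1 divided by specific binding at t2.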
Target sequence in this assay (P41597 whole entry, looked up): as the sequence (P41597 whole entry) above

[3] = Residence time of the compound
[4] = target: T1, C-C chemokine receptor type 2; experiment: Antagonist activity at human CCR2 expressing human U2OS cells assessed as inhibition of CCL2-induced G protein activation at 10 uM by [35S]GTPgammaS binding/scintillation spectrometry assay; assay type: functional, cell-based
How it was run: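 Membranes (10 μg) in 50 mM Tris-HCl pH 7.4, 5 mM MgCl2, 100 mM NaCl, 1 mM EDTA, 0.05% BSA, 10 μM GDP, 10 μg saponin; 30 min preincubation with 10 μM antagonist at 25 °C, then 10 nM CCL2 for 30 min, then 0.3 nM [35S]GTPγS for 90 min. Stopped with ice-cold buffer, GF/B filtration, scintillation counting.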
Target sequence in this assay (P41597 whole entry, looked up): as the sequence (P41597 whole entry) above

[5] = target: T1, C-C chemokine receptor type 2; experiment: Displacement of 0.1 nM [125I]CCL2 from human CCR2 expressing human U2OS cell membrane by scintillation spectrometry
Target sequence in this assay (P41597 whole entry, looked up): as the sequence (P41597 whole entry) above

Ki [1]: 23 nM
Ratio [2]: 0.6
Structure (SMILES): Cc1ccc2c(c1)C(N[C@@H]1CC[C@@](C(=O)N3CCc4ccc(C(F)(F)F)cc4C3)(C(C)C)C1)CC2 (stereo not given in full)

Ki [1]: 10 nM
Ratio [2]: 0.5
Structure (SMILES): CCOc1cncc(-c2ccc3c(c2)CCC3N[C@@H]2CC[C@@](C(=O)N3CCc4ccc(C(F)(F)F)cc4C3)(C(C)C)C2)c1 (stereo not given in full)

Ki [1]: 39 nM
Ratio [2]: 0.8
Structure (SMILES): COc1cccc(-c2ccc3c(c2)CCC3N[C@@H]2CC[C@@](C(=O)N3CCc4ccc(C(F)(F)F)cc4C3)(C(C)C)C2)c1 (stereo not given in full)

Ki [1]: 55 nM
Ratio [2]: 0.7
Structure (SMILES): CC(C)[C@]1(C(=O)N2CCc3ccc(C(F)(F)F)cc3C2)CC[C@@H](NC2CCc3cc(-c4cccc(C#N)c4)ccc32)C1 (stereo not given in full)

Ki [1]: 13 nM
Ratio [2]: 0.6
Structure (SMILES): CC(C)[C@]1(C(=O)N2CCc3ccc(C(F)(F)F)cc3C2)CC[C@@H](NC2CCc3ccc(C#N)cc32)C1 (stereo not given in full)

Ki [1]: 4.6 nM
Ratio [2]: 0.7
Structure (SMILES): CC(C)[C@]1(C(=O)N2CCc3ccc(C(F)(F)F)cc3C2)CC[C@@H](NC2CCc3c(N)cccc32)C1 (stereo not given in full)

inhibition [5]: 24%
Structure (SMILES): Cc1cccc(-c2ccc3c(c2)CCC3N[C@@H]2CC[C@@](C(=O)N3CCc4ccc(C(F)(F)F)cc4C3)(C(C)C)C2)c1 (stereo not given in full)

Ki [1]: 83 nM
Ratio [2]: 1.3
Residence time [3]: 179 min
Structure (SMILES): CCC1CC(N[C@@H]2CC[C@@](C(=O)N3CCc4ccc(C(F)(F)F)cc4C3)(C(C)C)C2)c2cc(OC)c(Br)cc21 (stereo not given in full)

Ki [1]: 2.4 nM
Ratio [2]: 1.7
inhibition [4]: Active
Residence time [3]: 714 min
Structure (SMILES): CC(C)[C@]1(C(=O)N2CCc3ccc(C(F)(F)F)cc3C2)CC[C@@H](N[C@@H]2CCc3cc(Br)ccc32)C1

Ki [1]: 10 nM
Ratio [2]: 0.7
Structure (SMILES): CC(C)[C@]1(C(=O)N2CCc3ccc(C(F)(F)F)cc3C2)CC[C@@H](NC2CCc3cc(-c4cccnc4)ccc32)C1 (stereo not given in full)

Ki [1]: 15 nM
Ratio [2]: 0.5
Residence time [3]: 8.3 min
Structure (SMILES): CC(C)[C@]1(C(=O)N2CCN(c3cc(C(F)(F)F)ccn3)CC2)CC[C@@H](NC2CCc3ccccc32)C1 (stereo not given in full)

Ki [1]: 31 nM
Ratio [2]: 0.7
Structure (SMILES): Cc1cccc2c1CCC2N[C@@H]1CC[C@@](C(=O)N2CCc3ccc(C(F)(F)F)cc3C2)(C(C)C)C1 (stereo not given in full)

Ki [1]: 49 nM
Ratio [2]: 0.8
Structure (SMILES): COc1ccc(OC)c2c1CCC2N[C@@H]1CC[C@@](C(=O)N2CCc3ccc(C(F)(F)F)cc3C2)(C(C)C)C1 (stereo not given in full)

The next lines start with the compound.

Structure (SMILES): CC(C)[C@]1(C(=O)N2CCc3ccc(C(F)(F)F)cc3C2)CC[C@@H](NC2CCc3ccccc32)C1 (stereo not given in full)
Ki [1]: 2.2 nM
Ratio [2]: 1
Residence time [3]: 21 min

Structure (SMILES): CC(C)[C@]1(C(=O)N2CCc3ccc(C(F)(F)F)cc3C2)CC[C@@H](NC2CCc3c(O)cccc32)C1 (stereo not given in full)
Ki [1]: 21 nM
Ratio [2]: 0.7

Structure (SMILES): CC(C)[C@]1(C(=O)N2CCc3ccc(C(F)(F)F)cc3C2)CC[C@@H](NC2CCc3c(C#N)cccc32)C1 (stereo not given in full)
Ki [1]: 15 nM
Ratio [2]: 0.6

Structure (SMILES): CC(C)[C@]1(C(=O)N2CCc3ccc(C(F)(F)F)cc3C2)CC[C@@H](NC2CCc3cc(-c4ccc(C#N)cc4)ccc32)C1 (stereo not given in full)
Ki [1]: 11 nM
Ratio [2]: 0.9

Structure (SMILES): CC(C)[C@]1(C(=O)N2CCc3ccc(C(F)(F)F)cc3C2)CC[C@@H](NC2CCc3cc(F)ccc32)C1 (stereo not given in full)
Ki [1]: 4.9 nM
Ratio [2]: 0.9
Residence time [3]: 55 min

Structure (SMILES): CC(C)[C@]1(C(=O)N2CCc3ccc(C(F)(F)F)cc3C2)CC[C@@H](NC2CCc3ccc(Cl)cc32)C1 (stereo not given in full)
Ki [1]: 7.9 nM
Ratio [2]: 0.6

Structure (SMILES): CC(C)[C@]1(C(=O)N2CCc3ccc(C(F)(F)F)cc3C2)CC[C@@H](N[C@H]2C[C@@H](C)c3cc(Br)ccc32)C1
Ki [1]: 1.7 nM
Ratio [2]: 1.4
inhibition [4]: Active
Residence time [3]: 588 min

Structure (SMILES): CC(C)[C@]1(C(=O)N2CCc3ccc(C(F)(F)F)cc3C2)CC[C@@H](NC2CCc3cc(Cl)ccc32)C1 (stereo not given in full)
Ki [1]: 1.6 nM
Ratio [2]: 1.2
Residence time [3]: 100 min

Structure (SMILES): CC(C)[C@]1(C(=O)N2CCc3ccc(C(F)(F)F)cc3C2)CC[C@@H](NC2CCc3cc(Br)ccc32)C1 (stereo not given in full)
Ki [1]: 2.3 nM
Ratio [2]: 1.3
Residence time [3]: 213 min

Structure (SMILES): CC(C)[C@]1(C(=O)NCc2cc(C(F)(F)F)cc(C(F)(F)F)c2)CC[C@@H](NC2CCc3ccccc32)C1 (stereo not given in full)
Ratio [2]: 0.8
Residence time [3]: 9.1 min

Structure (SMILES): COc1ccccc1-c1ccc2c(c1)CCC2N[C@@H]1CC[C@@](C(=O)N2CCc3ccc(C(F)(F)F)cc3C2)(C(C)C)C1 (stereo not given in full)
inhibition [5]: 2%

Structure (SMILES): CC(C)[C@]1(C(=O)N2CCc3ccc(C(F)(F)F)cc3C2)CC[C@@H](N[C@H]2C[C@H](C)c3cc(Br)ccc32)C1
Ki [1]: 4.6 nM
Ratio [2]: 1.2
inhibition [4]: Active
Residence time [3]: 208 min

Structure (SMILES): Cc1ccccc1-c1ccc2c(c1)CCC2N[C@@H]1CC[C@@](C(=O)N2CCc3ccc(C(F)(F)F)cc3C2)(C(C)C)C1 (stereo not given in full)
inhibition [5]: 46%

Structure (SMILES): COc1cc2c(cc1Br)C(C)CC2N[C@@H]1CC[C@@](C(=O)N2CCc3ccc(C(F)(F)F)cc3C2)(C(C)C)C1 (stereo not given in full)
Ki [1]: 13 nM
Ratio [2]: 1.5
Residence time [3]: 238 min

Structure (SMILES): COc1cncc(-c2ccc3c(c2)CCC3N[C@@H]2CC[C@@](C(=O)N3CCc4ccc(C(F)(F)F)cc4C3)(C(C)C)C2)c1 (stereo not given in full)
Ki [1]: 41 nM
Ratio [2]: 0.8

Structure (SMILES): CC(C)[C@]1(C(=O)N2CCc3ccc(C(F)(F)F)cc3C2)CC[C@@H](NC2CCc3cc(-c4ccccc4)ccc32)C1 (stereo not given in full)
inhibition [5]: 28%

Structure (SMILES): CC(C)[C@]1(C(=O)N2CCc3ccc(C(F)(F)F)cc3C2)CC[C@@H](N[C@@H]2C[C@H](C)c3cc(Br)ccc32)C1
Ki [1]: 137 nM

Structure (SMILES): COc1cc(-c2ccc3c(c2)CCC3N[C@@H]2CC[C@@](C(=O)N3CCc4ccc(C(F)(F)F)cc4C3)(C(C)C)C2)c(F)cn1 (stereo not given in full)
Ki [1]: 12 nM
Ratio [2]: 0.8

Structure (SMILES): CC(C)[C@]1(C(=O)N2CCc3ccc(C(F)(F)F)cc3C2)CC[C@@H](NC2CCc3cc(C(F)(F)F)ccc32)C1 (stereo not given in full)
Ki [1]: 13 nM
Ratio [2]: 1.4
inhibition [4]: Active
Residence time [3]: 667 min

Structure (SMILES): CC(C)[C@]1(C(=O)N2CCc3ccc(C(F)(F)F)cc3C2)CC[C@@H](N[C@H]2CCc3cc(Br)ccc32)C1
Ki [1]: 24 nM
Ratio [2]: 0.8
inhibition [4]: Active
Residence time [3]: 15 min

Structure (SMILES): COc1cc(-c2ccc3c(c2)CCC3N[C@@H]2CC[C@@](C(=O)N3CCc4ccc(C(F)(F)F)cc4C3)(C(C)C)C2)ccn1 (stereo not given in full)
Ki [1]: 23 nM
Ratio [2]: 0.6

Structure (SMILES): CC(C)[C@]1(C(=O)N2CCc3ccc(C(F)(F)F)cc3C2)CC[C@@H](N[C@@H]2C[C@@H](C)c3cc(Br)ccc32)C1
Ki [1]: 199 nM

Structure (SMILES): CC(C)[C@]1(C(=O)N2CCc3ccc(C(F)(F)F)cc3C2)CC[C@@H](NC2CCc3cc(I)ccc32)C1 (stereo not given in full)
Ki [1]: 4.4 nM
Ratio [2]: 1.3
Residence time [3]: 103 min

Structure (SMILES): CC1CC(N[C@@H]2CC[C@@](C(=O)N3CCc4ccc(C(F)(F)F)cc4C3)(C(C)C)C2)c2ccccc21 (stereo not given in full)
Ki [1]: 3.4 nM
Ratio [2]: 0.7

Structure (SMILES): COc1cc2c(cc1Br)CCC2N[C@@H]1CC[C@@](C(=O)N2CCc3ccc(C(F)(F)F)cc3C2)(C(C)C)C1 (stereo not given in full)
Ki [1]: 4.5 nM
Ratio [2]: 1.3
Residence time [3]: 323 min

Structure (SMILES): COc1cc2c(cc1OC)C(N[C@@H]1CC[C@@](C(=O)N3CCc4ccc(C(F)(F)F)cc4C3)(C(C)C)C1)CC2 (stereo not given in full)
Ki [1]: 1.2 nM
Ratio [2]: 1
Residence time [3]: 63 min

Structure (SMILES): CO[C@@H]1COCC[C@@H]1N[C@@H]1CC[C@@](C(=O)N2CCc3ncc(C(F)(F)F)cc3C2)(C(C)C)C1 [MK-0812]
Kd [1]: 0.48 nM
Ki [1]: 0.55 nM
Residence time [3]: 92 min

Structure (SMILES): CC1CC(N[C@@H]2CC[C@@](C(=O)N3CCc4ccc(C(F)(F)F)cc4C3)(C(C)C)C2)c2ccc(Br)cc21 (stereo not given in full)
Ki [1]: 2 nM
Ratio [2]: 1.3
Residence time [3]: 345 min

Structure (SMILES): COc1ccc(-c2ccc3c(c2)CCC3N[C@@H]2CC[C@@](C(=O)N3CCc4ccc(C(F)(F)F)cc4C3)(C(C)C)C2)cc1 (stereo not given in full)
Ki [1]: 75 nM
Ratio [2]: 0.9
